Calls of active or inactive are those of the source. The calls are words filed in the database; no cut-off is given here.
Tests used:
Calvarial osteoblast [1] = assay: Upregulation of Osx mRNA levels in rat calvarial osteoblasts at 1 uM after 48 hrs by qRT-PCR analysis relative to control; assay type: functional
Method in brief: (§1)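 Rat pup calvarial osteoblasts were treated for 48 h with compound. Total RNA was extracted with TRIzol and checked by A260 and A260/A280. qRT-PCR used 45 cycles (94 °C, 62 °C, 72 °C steps) and was normalised to GAPDH. Fold change is over untreated cells; n=5, mean ± SEM.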

Calvarial osteoblast [2] = assay: Anabolic activity in rat calvarial osteoblasts assessed as induction of alkaline phosphatase activity at 100 uM after 48 hrs in presence of beta-glycerophosphate and ascorbic acid by p-nitrophenyl phosphate substrate based assay (reference value: 1 to 1.21); assay type: functional
Calvarial osteoblast [3] = assay: Upregulation of Runx2 mRNA levels in rat calvarial osteoblasts at 1 uM after 48 hrs by qRT-PCR analysis relative to control; assay type: functional; method in brief: as §1
Calvarial osteoblast [4] = assay: Upregulation of Col1 mRNA levels in rat calvarial osteoblasts at 1 uM after 48 hrs by qRT-PCR analysis relative to control; assay type: functional; method in brief: as §1
Calvarial osteoblast [5] = assay: Anabolic activity in rat calvarial osteoblasts assessed as induction of alkaline phosphatase activity at 1 pM after 48 hrs in presence of beta-glycerophosphate and ascorbic acid by p-nitrophenyl phosphate substrate based assay (reference value: 1 to 1.21); assay type: functional
Calvarial osteoblast [6] = assay: Upregulation of ALP mRNA levels in rat calvarial osteoblasts at 1 uM after 48 hrs by qRT-PCR analysis relative to control; assay type: functional; method in brief: as §1
Calvarial osteoblast [7] = assay: Induction of mineralization in rat calvarial osteoblasts at 10 nM after 21 days by Alizarin-red dye based assay; assay type: functional, cell-based
Method in brief: (§2)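 Rat pup calvarial osteoblasts were seeded at 1×10^4 cells/well in differentiation medium with compound. Medium was changed every other day for 21 days. Cells were fixed in 4% paraformaldehyde and stained with 40 mM Alizarin red (pH 4.5). Stain was extracted with 10% acetic acid, heated to 85 °C, and neutralised with NH4OH. Absorbance was read at 405 nm.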

Calvarial osteoblast [8] = assay: Anabolic activity in rat calvarial osteoblasts assessed as induction of alkaline phosphatase activity at 10 nM after 48 hrs in presence of beta-glycerophosphate and ascorbic acid by p-nitrophenyl phosphate substrate based assay (reference value: 1 to 1.21); assay type: functional
Calvarial osteoblast [9] = assay: Upregulation of Bmp2 mRNA levels in rat calvarial osteoblasts at 10 nM after 48 hrs by qRT-PCR analysis relative to control; assay type: functional; method in brief: as §1
Calvarial osteoblast [10] = assay: Anabolic activity in rat calvarial osteoblasts assessed as induction of alkaline phosphatase activity after 48 hrs in presence of beta-glycerophosphate and ascorbic acid by p-nitrophenyl phosphate substrate based assay; assay type: functional, cell-based
Calvarial osteoblast [11] = assay: Upregulation of ALP mRNA levels in rat calvarial osteoblasts at 10 nM after 48 hrs by qRT-PCR analysis relative to control; assay type: functional; method in brief: as §1
Calvarial osteoblast [12] = assay: Anabolic activity in rat calvarial osteoblasts assessed as induction of alkaline phosphatase activity at 100 pM after 48 hrs in presence of beta-glycerophosphate and ascorbic acid by p-nitrophenyl phosphate substrate based assay (reference value: 1 to 1.21); assay type: functional
Calvarial osteoblast [13] = assay: Anabolic activity in rat calvarial osteoblasts assessed as induction of alkaline phosphatase activity at 1 uM after 48 hrs in presence of beta-glycerophosphate and ascorbic acid by p-nitrophenyl phosphate substrate based assay (reference value: 1 to 1.21); assay type: functional
Calvarial osteoblast [14] = assay: Upregulation of Bmp2 mRNA levels in rat calvarial osteoblasts at 1 uM after 48 hrs by qRT-PCR analysis relative to control; assay type: functional; method in brief: as §1
Calvarial osteoblast [15] = assay: Upregulation of Runx2 mRNA levels in rat calvarial osteoblasts at 10 nM after 48 hrs by qRT-PCR analysis relative to control; assay type: functional; method in brief: as §1
Calvarial osteoblast [16] = assay: Upregulation of Osx mRNA levels in rat calvarial osteoblasts at 10 nM after 48 hrs by qRT-PCR analysis relative to control; assay type: functional; method in brief: as §1
Calvarial osteoblast [17] = assay: Upregulation of Col1 mRNA levels in rat calvarial osteoblasts at 10 nM after 48 hrs by qRT-PCR analysis relative to control; assay type: functional; method in brief: as §1
Calvarial osteoblast [18] = assay: Upregulation of BMP2 expression levels in rat calvarial osteoblasts at 100 pM after 48 hrs by Western blot analysis; assay type: functional, cell-based
Calvarial osteoblast [19] = assay: Upregulation of Runx2 mRNA levels in rat calvarial osteoblasts at 100 pM after 48 hrs by qRT-PCR analysis relative to control; assay type: functional; method in brief: as §1
Rattus norvegicus [20] = assay: Osteogenic activity in Sprague-Dawley rat drill-hole fracture model assessed as increase in mineral deposition at 10 mg/kg/day by calcein labeling-based confocal microscopy analysis
Calvarial osteoblast [21] = assay: Upregulation of ALP mRNA levels in rat calvarial osteoblasts at 100 pM after 48 hrs by qRT-PCR analysis relative to control; assay type: functional; method in brief: as §1
Calvarial osteoblast [22] = assay: Cytotoxicity against rat calvarial osteoblasts at 100 uM after 48 hrs by MTT assay; assay type: cell-based
Method in brief: (§3)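 Primary osteoblasts from calvaria of 1–2-day-old rat pups, released by sequential dispase/collagenase P digestion and grown in α-MEM with 10% FCS to 70–80% confluence. Seeded at 2000 cells/well and treated with 1 pM to 100 µM for 48 h in differentiation medium (10 mM β-glycerophosphate, 50 µg/mL ascorbic acid). Viability read by MTT against untreated control; n=8, mean ± SEM.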

Calvarial osteoblast [23] = assay: Induction of mineralization in rat calvarial osteoblasts at 0.1 nM to 10 nM after 21 days by Alizarin-red dye based assay; assay type: functional, cell-based; method in brief: as §2
Rattus norvegicus [24] = assay: Osteogenic activity in Sprague-Dawley rat drill-hole fracture model assessed as increase in bone volume/trabecular volume at 10 mg/kg/day for 14 consecutive days by micro CT-scan analysis; assay type: functional, organism-based
Method in brief: (§4)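 Adult female Sprague-Dawley rats (200 ± 20 g, 12 weeks) under ketamine/xylazine anaesthesia received a 0.8 mm drill-hole defect in the femoral diaphysis, 2 cm above the knee. Dosing was oral at 10 mg·kg⁻¹·day⁻¹, or gum acacia vehicle, for 14 days starting the next day. The defect was scanned by micro-CT at 18 µm voxel and 70 kV; n=6/group.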

Rattus norvegicus [25] = assay: Osteogenic activity in Sprague-Dawley rat drill-hole fracture model assessed as increase in trabecular number at 10 mg/kg/day for 14 consecutive days by micro CT-scan analysis; assay type: functional, organism-based; method in brief: as §4
Rattus norvegicus [26] = assay: Osteogenic activity in Sprague-Dawley rat drill-hole fracture model assessed as increase in connection density at 10 mg/kg/day for 14 consecutive days by micro CT-scan analysis; assay type: functional, organism-based; method in brief: as §4
Rattus norvegicus [27] = assay: Osteogenic activity in Sprague-Dawley rat drill-hole fracture model assessed as enhanced callus regeneration of femur bone at 10 mg/kg/day by H and E staining-based analysis; assay type: functional, organism-based
Method in brief: (§5)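 Drill-hole femur defect in female Sprague-Dawley rats with oral dosing at 10 mg·kg⁻¹·day⁻¹ or gum acacia vehicle for 14 days. Bones were decalcified in EDTA and the callus at the defect site was stained with H&E; n=6/group.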

Rattus norvegicus [28] = assay: Hepatotoxicity in Sprague-Dawley rat drill-hole fracture model assessed as morphological alterations at 10 mg/kg, po qd for 14 days by haematoxylin and eosin staining-based microscopic analysis; assay type: toxicity, organism-based; conditions: in vivo, 336 h
Method in brief: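 From the next day they were dosed orally for 14 days, 6 per group, with vehicle gum acacia in water. Livers were collected at the end, cut into 5 µm paraffin sections, dewaxed, stained with H&E and examined by light microscopy.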

Calvarial osteoblast [29] = assay: Cytotoxicity against rat calvarial osteoblasts at 0.000001 uM to 1 uM after 48 hrs by MTT assay; assay type: cell-based; conditions: 1 pM; method in brief: as §3
Rattus norvegicus [30] = assay: Osteogenic activity in Sprague-Dawley rat drill-hole fracture model assessed as increase in Bmp2 expression levels at 10 mg/kg/day by qRT-PCR analysis; assay type: functional, organism-based
Rattus norvegicus [31] = assay: Osteogenic activity in Sprague-Dawley rat drill-hole fracture model assessed as bone formation at 10 mg/kg/day by H and E staining-based analysis relative to control; assay type: functional, organism-based; method in brief: as §5
Rattus norvegicus [32] = assay: Upregulation of Bmp2 mRNA in rat pup calvarial tissue at 1 to 10 mg/kg/day administered subcutaneously for 3 consecutive days by qRT-PCR analysis; assay type: functional, organism-based
Method in brief: (§6)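 Rat pups received subcutaneous injections at the calvarial skull site of 0.1, 0.5, 1.0, 5.0, 10 or 20 mg·kg⁻¹·day⁻¹, or normal-saline vehicle, for 3 consecutive days. Calvaria were then collected, RNA was isolated with TRIzol, and Runx2 and Bmp2 were measured by qRT-PCR; n=5, mean ± SEM.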

Calvarial osteoblast [33] = assay: Upregulation of Osx mRNA levels in rat calvarial osteoblasts at 100 pM after 48 hrs by qRT-PCR analysis relative to control; assay type: functional; method in brief: as §1
Rattus norvegicus [34] = assay: Upregulation of Runx2 mRNA in rat pup calvarial tissue at 1 to 10 mg/kg/day administered subcutaneously for 3 consecutive days by qRT-PCR analysis; assay type: functional, organism-based; method in brief: as §6
Rattus norvegicus [35] = assay: Osteogenic activity in Sprague-Dawley rat drill-hole fracture model assessed as enhanced callus regeneration of femur bone at 10 mg/kg/day by calcein labeling based confocal microscopic method; assay type: functional
Method in brief: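 Drill-hole femur defect in female Sprague-Dawley rats with oral dosing at 10 mg·kg⁻¹·day⁻¹ for 14 days. Calcein (20 mg/kg i.p.) was given 2 days before autopsy. Acrylic-embedded 50 µm bone sections were imaged by confocal microscopy, and mean calcein intensity per pixel was quantified at the defect; n=6/group.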

Calvarial osteoblast [36] = assay: Upregulation of Bmp2 expression levels in rat calvarial osteoblasts at 100 pM after 48 hrs by ELISA; assay type: functional, cell-based
Method in brief: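 Calvarial osteoblasts were seeded at 5×10^3 cells/well and treated 48 h at 100 pM in α-MEM with 1% charcoal-stripped FCS. BMP2 in the culture supernatant was measured by sandwich ELISA, with OD read at 450 nm.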

Calvarial osteoblast [37] = assay: Upregulation of Col1 mRNA levels in rat calvarial osteoblasts at 100 pM after 48 hrs by qRT-PCR analysis relative to control; assay type: functional; method in brief: as §1
Calvarial osteoblast [38] = assay: Upregulation of Bmp2 mRNA levels in rat calvarial osteoblasts at 100 pM after 48 hrs by qRT-PCR analysis relative to control; assay type: functional; method in brief: as §1
Calvarial osteoblast [39] = assay: Upregulation of RUNX2 expression levels in rat calvarial osteoblasts at 100 pM after 48 hrs by Western blot analysis; assay type: functional, cell-based
Rattus norvegicus [40] = assay: Osteogenic activity in Sprague-Dawley rat drill-hole fracture model assessed as increase in trabecular thickness at 10 mg/kg/day for 14 consecutive days by micro CT-scan analysis; assay type: functional, organism-based; method in brief: as §4
Calvarial osteoblast [41] = assay: Upregulation of COL1 expression levels in rat calvarial osteoblasts at 100 pM after 48 hrs by Western blot analysis; assay type: functional, cell-based
Rattus norvegicus [42] = assay: Upregulation of Bmp2 mRNA in rat pup calvarial tissue at >10 mg/kg/day administered subcutaneously for 3 consecutive days by qRT-PCR analysis; assay type: functional, organism-based; method in brief: as §6
Rattus norvegicus [43] = assay: Upregulation of Runx2 mRNA in rat pup calvarial tissue at >10 mg/kg/day administered subcutaneously for 3 consecutive days by qRT-PCR analysis; assay type: functional, organism-based; method in brief: as §6

## CCOC(=O)C1=C(C)NC2=C(C(=O)CCC2)C1c1cc(C(C)CC)c2oc(C(=O)c3ccc(OC)cc3)cc2c1 (configuration not stated)
Calvarial osteoblast [1]
  fold change (FC): 2 - 5.5
Calvarial osteoblast [2]
  OD: 0.25
Calvarial osteoblast [3]
  fold change (FC): 2 - 5.5
Calvarial osteoblast [4]
  fold change (FC): 2 - 5.5
Calvarial osteoblast [5]
  OD: 0.94
Calvarial osteoblast [6]
  fold change (FC): 2 - 5.5
Calvarial osteoblast [7]
  Activity: Active
Calvarial osteoblast [8]
  OD: 1.4
Calvarial osteoblast [9]
  fold change (FC): 2 - 5.5
Calvarial osteoblast [10]
  EC50: 10 nM
Calvarial osteoblast [11]
  fold change (FC): 2 - 5.5
Calvarial osteoblast [12]
  OD: 0.99
Calvarial osteoblast [13]
  OD: 1.37
Calvarial osteoblast [14]
  fold change (FC): 2 - 5.5
Calvarial osteoblast [15]
  fold change (FC): 2 - 5.5
Calvarial osteoblast [16]
  fold change (FC): 2 - 5.5
Calvarial osteoblast [17]
  fold change (FC): 2 - 5.5

## CCOC(=O)C1=C(C)NC2=C(C(=O)CCC2)C1c1cc(C(C)CC)c2oc(C(=O)c3ccc(C)cc3)cc2c1 (configuration not stated)
Calvarial osteoblast [2]
  OD: 0.36
Calvarial osteoblast [18]
  Activity: Active
Calvarial osteoblast [19]
  fold change (FC): 3.9
Rattus norvegicus [20]
  Activity: Active
Calvarial osteoblast [21]
  fold change (FC): 4.5
Calvarial osteoblast [22]
  Activity: Toxic
Calvarial osteoblast [23]
  Activity: Active
Rattus norvegicus [24]
  Activity: Active
Rattus norvegicus [25]
  Activity: Active
Rattus norvegicus [26]
  Activity: Active
Rattus norvegicus [27]
  Activity: Active
Rattus norvegicus [28]
  Activity: Non-Toxic
Calvarial osteoblast [29]
  Activity: Non-Toxic
Rattus norvegicus [30]
  Activity: Active
Rattus norvegicus [31]
  Activity: Active
Rattus norvegicus [32]
  Activity: Active
Calvarial osteoblast [5]
  OD: 1.14
Calvarial osteoblast [33]
  fold change (FC): 3.7
Rattus norvegicus [34]
  Activity: Active
Calvarial osteoblast [8]
  OD: 1.19
Calvarial osteoblast [9]
  fold change (FC): 3.1
Calvarial osteoblast [10]
  EC50: 0.1 nM
Rattus norvegicus [35]
  Activity: 40%
Calvarial osteoblast [12]
  OD: 1.32
Calvarial osteoblast [13]
  OD: 1.16
Calvarial osteoblast [36]
  Activity: Active
Calvarial osteoblast [37]
  fold change (FC): 5
Calvarial osteoblast [38]
  fold change (FC): 4.5
Calvarial osteoblast [15]
  fold change (FC): 3.4
Calvarial osteoblast [39]
  Activity: Active
Rattus norvegicus [40]
  Activity: Active
Calvarial osteoblast [41]
  Activity: Active
Rattus norvegicus [42]
  Activity: inactive
Rattus norvegicus [43]
  Activity: inactive
Calvarial osteoblast [17]
  fold change (FC): 3.7
